# hERG protect – hERG rescue from dofetilide block, primary screen, cell-based, CHO-hERG, FluxOR thallium flux, dofetilide IC70; Voltage-gated inwardly rectifying potassium channel KCNH2 (Homo sapiens), Q12809; dofetilide IC70 present; activation (rescue from dofetilide block), less the hit threshold, % at 10 µM; hit rate 0.51% among 310,000; AID 1511, 2009;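 active = activation above the mean of controls blocked by dofetilide plus 5 SD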;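 also: thallium influx through hERG after potassium depolarization seen as dye fluorescence rise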
# KCNK3 block – human KCNK3 channel inhibitors, primary screen, CHO cells, FluxOR thallium flux, B-score; Potassium channel subfamily K member 3 (Homo sapiens), O14649; FluxOR fluorescence; stronger effect = lower value; B-score at 10 µM; hit rate 0.84% among 340,000;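 active = B-score under library mean minus 4 SD, starting fluorescence ratio at most library mean plus 5 SD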;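 also: more negative B-score means stronger inhibition of thallium flux through KCNK3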
# KCNQ1 act – potentiators or activators of KCNQ1 channel, primary screen, cell-based, thallium flux, high-throughput; Potassium voltage-gated channel subfamily KQT member 1 (Homo sapiens), P51787; CHO-K1 KCNQ1, thallium flux FluxOR fluorescence; stronger effect = higher value; B-score at 10 µM; hit rate 0.35% among 310,000; AID 2648, 2010;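 active = fluorescence ratio B-score, a plate-corrected score, at least three library SD, with initial intensity B-score within 5 SD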
#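 Test system: CHO-K1 cells stably expressing KCNQ1 / Medium: assay buffer / Also added: depolarizing K+/Tl+ stimulus, K2SO4 and Tl2SO4 each 12.5 mM in 5x stock / Incubation: 90 min dye loading and 20 min compound exposure, both at room temperature / Signal: thallium influx via FluxOR fluorescence, kinetic imaging / Evaluation: B score of baseline-normalized fluorescence ratio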
# KCNQ1 inh – inhibitors of human KCNQ1 channel, primary screen, cell-based, thallium flux, high-throughput; hit rate 1.3% among 310,000; B-score at 10 µM; CHO-K1 KCNQ1, FluxOR thallium flux fluorescence; stronger effect = higher value;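 active = compounds whose thallium flux B-score, printed positive for inhibition, exceeds three library SD while starting fluorescence stays within three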;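 also: channel opened by potassium depolarization with thallium stimulus after 20 min compound exposure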
# KCNK9 inh – KCNK9 potassium channel inhibitors, primary screen, HEK293 cells, thallium flux | FluxOR thallium flux fluorescence; stronger effect = lower value | hit rate 1.2% among 310,000 | B-score at 10 µM | AID 488922, 2010;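 active = ratio B-score over 3 SD below the library mean, with starting fluorescence within 5 SD of its mean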;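 also: negative B-score means less thallium flux so channel inhibition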
# KCNK9 inh conf – KCNK9 potassium channel inhibitors, confirmation, HEK293 cells, thallium flux, duplicate; shares compounds with KCNK9 inh; FluxOR thallium flux fluorescence; inhibition, % at 10 µM; hit rate 43% among 4,900;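 active = thallium signal inhibited by more than 5 SD of the compound-free buffer control wells, on both duplicate plates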;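 also: 0% = assay buffer control wells without compound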
# Kir2-1 spec – mouse Kir2.1 channel inhibition, confirmation, selectivity assay for KCNK9 modulator project, cell-based, HEK293, thallium flux. shares compounds with KCNK9 inh. Kir2.1 cells, FluxOR thallium flux fluorescence. inhibition, % at 10 µM. hit rate 4% among 4,900;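 active = thallium signal drop more than 5 SD beyond the mean of the no-compound control wells, seen in both duplicate plates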;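 also: signal is fluorescence rise after thallium addition divided by baseline fluorescence; plate controls were assay buffer only for no effect and full block by chlorpromazine control for full effect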
# Target sequence (P35561 whole entry, looked up): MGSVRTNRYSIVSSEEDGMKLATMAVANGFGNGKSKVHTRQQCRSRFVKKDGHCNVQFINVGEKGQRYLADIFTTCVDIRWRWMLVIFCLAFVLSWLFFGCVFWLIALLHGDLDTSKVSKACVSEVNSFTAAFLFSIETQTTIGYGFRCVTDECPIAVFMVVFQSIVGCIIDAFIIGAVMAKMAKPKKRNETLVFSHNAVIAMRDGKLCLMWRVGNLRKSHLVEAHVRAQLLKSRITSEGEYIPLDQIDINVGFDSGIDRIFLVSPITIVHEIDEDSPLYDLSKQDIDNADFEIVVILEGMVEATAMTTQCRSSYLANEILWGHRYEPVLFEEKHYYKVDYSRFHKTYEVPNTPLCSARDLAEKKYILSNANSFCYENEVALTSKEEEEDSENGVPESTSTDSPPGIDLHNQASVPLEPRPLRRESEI
# HEK293 Tl ctr – thallium flux in non-induced HEK293 cells, confirmation, counter-screen for KCNK9 inhibitor project, cell-based, second counter screen, non-induced KCNK9-HEK293. shares compounds with KCNK9 inh. hit rate 40% among 4,900. inhibition, % at 10 µM. FluxOR thallium flux;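 active = thallium signal drop beyond 5 SD of the untreated control mean, on both duplicate plates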;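 also: plate controls were buffer only IC0 wells for no effect and SID17386958 at its maximal inhibitory level for full effect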
# An asterisk follows results filed as active; i = inactive; nt = not tested or not shown. Hits are enriched below; roughly 3.1% of the tested compounds scored in any of these assays.
SMILES,hERG protect,KCNK3 block,KCNQ1 act,KCNQ1 inh,KCNK9 inh,KCNK9 inh conf,Kir2-1 spec,HEK293 Tl ctr
COc1ccc(C(=O)Nn2c(SCc3ccc([N+](=O)[O-])cc3)nc3ccccc3c2=O)cc1,-7,i,i,i,-11*,56%*,i,32%*
COc1ccc(C=O)cc1COc1ccccc1F,-1,i,i,i,i,nt,nt,nt
CCn1c(SCC(=O)c2ccc(Cl)cc2)nnc1-c1cccs1,-3,i,i,i,i,nt,nt,nt
CCCCCCCCCCOC(=O)Cn1c(COc2ccccc2OC)[n+](C)c2ccccc21,-6,i,i,i,-15*,78%*,84%*,42%*
COCCNC(=O)c1onc(CSc2ccccn2)c1C(=O)NCCOC,-8,i,i,i,i,nt,nt,nt
O=C(Nc1nnc(SCc2cccnc2)s1)C1CC(=O)N(c2ccccc2)C1 (centres undefined),-8,i,i,i,i,nt,nt,nt
COC(=O)c1cc(NC(=O)C2(S(=O)(=O)c3ccc(Cl)cc3)CC2)cc(C(=O)OC)c1,-9,i,i,i,i,nt,nt,nt
CCNCCC(=O)N1c2ccccc2Sc2ccc(C(F)(F)F)cc21,-9,i,i,i,i,nt,nt,nt
Cc1cc(C(=O)COC(=O)CCC(=O)c2ccc3c(c2)OCCO3)c(C)n1Cc1ccco1,-7,i,i,i,i,i,i,i
O=C(O)CC(NC(=O)C(c1ccccc1)c1ccccc1)c1ccc(F)cc1 (centres undefined),-1,i,i,i,i,nt,nt,nt
COc1ccc(OC)c(/C=N/c2c(-c3ccc(O)c(OC)c3)nc3ccccn23)c1,-6,i,i,i,-14*,i,i,i
C(=N\Nc1nc2ccccc2[nH]1)/c1ccc2c(c1)OCO2,-25,i,i,i,i,nt,nt,nt
CN(C)CC/C=C1/c2ccc(F)cc2Sc2ccc(Cl)cc21,-18,i,i,i,i,i,50%*,i
COc1ccc2ncc(S(=O)(=O)c3ccccc3)c(N3CCN(c4ccccc4)CC3)c2c1,-5,i,i,i,i,nt,nt,nt
O=C(NCCC(NS(=O)(=O)OCC(Cl)(Cl)Cl)c1ccccc1)C(F)(F)F (centres undefined),-4,i,i,i,i,nt,nt,nt
CCOc1ccc(N=C2NC(=O)S/C2=C\c2ccc(Cl)cc2)cc1,11*,i,i,i,i,nt,nt,nt
CC1CCCC(C)N1C(=O)COC(=O)c1cc(Br)ccc1Cl (centres undefined),-5,i,i,i,i,i,i,i
CCOC(=O)c1c(N)sc(C(O)(C(F)(F)F)C(F)(F)F)c1-c1ccc(F)cc1,-39,-12*,i,i,-9.3*,54%*,i,39%*
COc1cc(CCC(C)=O)ccc1OC(=O)c1c(F)cccc1Cl,-10,i,i,i,i,nt,nt,nt
Cc1cccc(C)c1NC(=O)CNC(=O)C(C)N(C)CC(=O)Nc1ccc(F)cc1 (centres undefined),nt,i,nt,nt,nt,nt,nt,nt
CCN(CC)Cc1cc2[nH]c3c4ccc(Cl)cc4ncc3c2cc1OC,-9,i,i,i,i,nt,nt,nt
CCC/C(O)=C1\C(=O)CCCC1=NCCc1c(C)[nH]c2ccc(OC)cc12,-10,i,i,i,i,nt,nt,nt
O=C(NC1CCCCC1)c1cc(-c2cccc(Cl)c2)on1,-1,i,i,i,i,nt,nt,nt
Cc1cc(C(=O)COC(=O)c2ccc(Br)o2)c(C)n1Cc1ccco1,-8,nt,i,i,i,i,i,i
COC(=O)C1=C(C(=O)OC)SC(=C2C(=S)C(C)(C)N(C(=O)CC(C)C)c3ccccc32)S1,-13,i,i,i,-11*,26%*,i,32%*
SMILES,hERG protect,KCNK3 block,KCNQ1 act,KCNQ1 inh,KCNK9 inh,KCNK9 inh conf,Kir2-1 spec,HEK293 Tl ctr
Cc1sc2nc3c(C(=O)N4CCCC4)cc(C(=O)c4ccccc4O)cn3c(=O)c2c1C,-10,i,i,i,i,nt,nt,nt
COCCn1c(C)cc(C(=O)COC(=O)c2ccc(Cl)c(S(N)(=O)=O)c2)c1C,-10,i,i,i,i,nt,nt,nt
CCCCN(C(=O)c1cccc2c(=O)c(C)c(-c3ccccc3)oc12)c1ccccc1,-9,i,i,i,-10*,40%*,i,34%*
O=C(Nc1cccc(-c2cn3ccsc3n2)c1)c1ccccc1,-7,i,i,i,-9.7*,33%*,i,i
C(#Cc1ccccc1)CN1CCN(c2ccccn2)CC1,-5,i,i,i,i,i,i,i
COc1ccccc1-c1sc2ccccc2c1C#Cc1ccc(N(C)C)cc1,nt,i,nt,nt,nt,nt,nt,nt
Cc1cc(C)c(C#N)c(SCc2cc3c(cc2Cl)OCO3)n1,-4,i,i,i,-8.5*,36%*,i,36%*
COC(=O)c1ccccc1NC(=O)CN1C(=O)c2ccccc2C1=O,-8,i,i,i,i,nt,nt,nt
CCC(C)(C)C1CCc2c(sc(NC(=O)c3ccccc3C(=O)O)c2C#N)C1 (centres undefined),15*,i,9*,i,i,i,i,i
CCC(CO)n1c(SCc2cc(=O)oc3cc(C)ccc23)nc2ccccc2c1=O (centres undefined),-9,i,i,i,-12*,53%*,i,26%*
Cc1cccc(/C=C/C(=O)c2cc(Br)ccc(=O)c2O)c1,-2,i,25*,i,i,i,i,i
CCc1ccc(NC(=O)CCc2c(C)nn(-c3ccc(N4CCCCC4)nn3)c2C)cc1,-13,i,i,i,i,nt,nt,nt
CCCC(C)C(=O)Nc1nc(C)c(-c2csc(Nc3cc(OC)ccc3OC)n2)s1 (centres undefined),-22,i,i,i,-18*,46%*,i,i
CC(C)(C)c1ccc(OCCC(=O)OCC(=O)NC(=O)NC2CCCC2)cc1,-11,i,i,i,-9.8*,i,i,i

# Assay outcomes: PubChem, Johns Hopkins Ion Channel Center
